pIC50: −log10 of the molar value. Converted amounts (≈) assume the structure as drawn.
Experiments:
[1] = Clearance in mouse at 5 mg/kg, iv; type: ADME, organism-based; set-up: dose 5 mg/kg, route intravenous; details: in vivo
[2] = system: Plasmodium falciparum; assay: Antimalarial activity against drug-sensitive Plasmodium falciparum NF54 infected in human erythrocytes after 48 hrs by [3H]hypoxanthine assay; type: functional, organism-based
[3] = molecular target: Cytochrome P450 2C9 (Homo sapiens, UniProt P11712); assay: Inhibition of CYP2C9 in human liver microsome by LC-MS/MS analysis; type: ADME, microsomes
Chain of Cytochrome P450 2C9 (P11712 whole entry): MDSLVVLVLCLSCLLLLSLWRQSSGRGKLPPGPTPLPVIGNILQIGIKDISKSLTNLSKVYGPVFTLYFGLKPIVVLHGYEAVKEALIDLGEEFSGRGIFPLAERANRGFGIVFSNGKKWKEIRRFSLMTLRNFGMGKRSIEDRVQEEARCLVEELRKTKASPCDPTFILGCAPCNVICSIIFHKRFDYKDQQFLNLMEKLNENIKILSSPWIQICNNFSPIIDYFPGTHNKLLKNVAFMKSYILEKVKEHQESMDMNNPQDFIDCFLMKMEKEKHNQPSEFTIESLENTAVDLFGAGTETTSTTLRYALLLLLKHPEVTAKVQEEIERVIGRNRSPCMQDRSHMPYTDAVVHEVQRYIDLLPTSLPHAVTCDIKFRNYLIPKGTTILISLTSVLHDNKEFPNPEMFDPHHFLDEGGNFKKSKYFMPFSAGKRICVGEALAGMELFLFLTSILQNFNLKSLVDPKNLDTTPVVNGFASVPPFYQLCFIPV

[4] = molecular target: Cytochrome P450 3A4 (Homo sapiens, UniProt P08684); assay: Inhibition of CYP3A4 in human liver microsome by LC-MS/MS analysis; type: ADME, microsomes
Chain of Cytochrome P450 3A4 (P08684 whole entry): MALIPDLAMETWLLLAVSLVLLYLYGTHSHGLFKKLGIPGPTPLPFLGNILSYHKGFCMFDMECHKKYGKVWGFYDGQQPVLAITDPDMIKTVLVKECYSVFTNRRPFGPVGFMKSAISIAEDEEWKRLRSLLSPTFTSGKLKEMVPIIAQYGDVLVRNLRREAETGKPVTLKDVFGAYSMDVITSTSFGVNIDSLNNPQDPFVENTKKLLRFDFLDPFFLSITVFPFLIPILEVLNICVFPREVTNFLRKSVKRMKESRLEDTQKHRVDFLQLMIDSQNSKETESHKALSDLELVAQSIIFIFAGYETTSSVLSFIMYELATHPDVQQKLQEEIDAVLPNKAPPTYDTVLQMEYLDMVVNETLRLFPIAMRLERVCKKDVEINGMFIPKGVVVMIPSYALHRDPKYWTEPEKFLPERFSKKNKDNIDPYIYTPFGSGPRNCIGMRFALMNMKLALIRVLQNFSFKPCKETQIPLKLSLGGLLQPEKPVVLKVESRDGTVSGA

[5] = molecular target: Cytochrome P450 2D6 (Homo sapiens, UniProt P10635); assay: Inhibition of CYP2D6 in human liver microsome by LC-MS/MS analysis; type: ADME, microsomes
Chain of Cytochrome P450 2D6 (P10635 whole entry): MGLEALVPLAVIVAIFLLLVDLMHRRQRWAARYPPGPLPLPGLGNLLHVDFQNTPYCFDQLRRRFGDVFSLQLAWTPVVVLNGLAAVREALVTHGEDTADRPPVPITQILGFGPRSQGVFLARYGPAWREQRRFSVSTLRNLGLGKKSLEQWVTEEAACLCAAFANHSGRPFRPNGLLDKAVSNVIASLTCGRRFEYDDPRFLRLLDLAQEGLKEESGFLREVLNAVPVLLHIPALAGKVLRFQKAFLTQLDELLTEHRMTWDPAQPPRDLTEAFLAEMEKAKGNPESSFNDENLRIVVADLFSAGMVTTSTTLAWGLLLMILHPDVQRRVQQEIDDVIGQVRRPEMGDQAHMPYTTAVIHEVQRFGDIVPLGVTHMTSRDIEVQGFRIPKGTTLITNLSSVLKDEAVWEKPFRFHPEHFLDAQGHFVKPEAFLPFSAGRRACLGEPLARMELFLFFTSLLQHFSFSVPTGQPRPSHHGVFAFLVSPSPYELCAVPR

[6] = Cmax in mouse at 25 mg/kg, po; type: ADME, organism-based; set-up: dose 25 mg/kg, route oral; details: in vivo
Summary of the method: (§1)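 Mouse pharmacokinetics. Plasma drug concentration was followed over time. Derived values: Cmax, Tmax, AUC extrapolated to infinity, terminal half-life, and oral bioavailability (F) from the oral and iv exposures.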

[7] = Tmax in mouse at 25 mg/kg, po; type: ADME, organism-based; set-up: dose 25 mg/kg, route oral; details: in vivo; summary of the method: as §1
[8] = AUC (infinity) in mouse at 25 mg/kg, po; type: ADME, organism-based; set-up: time infinity, dose 25 mg/kg, route oral; details: plasma; summary of the method: as §1
[9] = Half life in mouse at 25 mg/kg, po; type: ADME, organism-based; set-up: dose 25 mg/kg, route oral; details: in vivo; summary of the method: as §1
[10] = system: Mus musculus; assay: Oral bioavailability in mouse at 25 mg/kg; type: ADME, organism-based; details: in vivo; summary of the method: as §1
[11] = system: Plasmodium berghei; assay: Antimalarial activity against Plasmodium berghei ANKA infected in NMRI mice (Mus musculus) assessed as host survival time at 30 mg/kg, perorally administered as single dose (reference value: 6 to 7 days); type: functional; details: route oral
[12] = system: Plasmodium berghei; assay: Antimalarial activity against Plasmodium berghei ANKA infected in NMRI mice (Mus musculus) assessed as host survival time at 100 mg/kg, perorally administered as single dose (reference value: 6 to 7 days); type: functional; details: route oral
[13] = system: Plasmodium berghei; assay: Antimalarial activity against Plasmodium berghei ANKA infected in NMRI mice (Mus musculus) assessed as host survival time at 10 mg/kg, perorally administered once daily for 3 days (reference value: 6 to 7 days); type: functional; details: route oral
[14] = system: Plasmodium berghei; assay: Antimalarial activity against Plasmodium berghei ANKA infected in NMRI mice (Mus musculus) assessed as host survival time at 30 mg/kg, perorally administered once daily for 3 days (reference value: 6 to 7 days); type: functional; details: route oral
[15] = Solubility at pH 6.8; type: physicochemical; details: buffer
[16] = Lipophilicity, log P of the compound; type: physicochemical; details: octanol/water
[17] = molecular target: Voltage-gated inwardly rectifying potassium channel KCNH2 (Homo sapiens, UniProt Q12809); assay: Binding affinity to human ERG
Chain of Voltage-gated inwardly rectifying potassium channel KCNH2 (Q12809 whole entry): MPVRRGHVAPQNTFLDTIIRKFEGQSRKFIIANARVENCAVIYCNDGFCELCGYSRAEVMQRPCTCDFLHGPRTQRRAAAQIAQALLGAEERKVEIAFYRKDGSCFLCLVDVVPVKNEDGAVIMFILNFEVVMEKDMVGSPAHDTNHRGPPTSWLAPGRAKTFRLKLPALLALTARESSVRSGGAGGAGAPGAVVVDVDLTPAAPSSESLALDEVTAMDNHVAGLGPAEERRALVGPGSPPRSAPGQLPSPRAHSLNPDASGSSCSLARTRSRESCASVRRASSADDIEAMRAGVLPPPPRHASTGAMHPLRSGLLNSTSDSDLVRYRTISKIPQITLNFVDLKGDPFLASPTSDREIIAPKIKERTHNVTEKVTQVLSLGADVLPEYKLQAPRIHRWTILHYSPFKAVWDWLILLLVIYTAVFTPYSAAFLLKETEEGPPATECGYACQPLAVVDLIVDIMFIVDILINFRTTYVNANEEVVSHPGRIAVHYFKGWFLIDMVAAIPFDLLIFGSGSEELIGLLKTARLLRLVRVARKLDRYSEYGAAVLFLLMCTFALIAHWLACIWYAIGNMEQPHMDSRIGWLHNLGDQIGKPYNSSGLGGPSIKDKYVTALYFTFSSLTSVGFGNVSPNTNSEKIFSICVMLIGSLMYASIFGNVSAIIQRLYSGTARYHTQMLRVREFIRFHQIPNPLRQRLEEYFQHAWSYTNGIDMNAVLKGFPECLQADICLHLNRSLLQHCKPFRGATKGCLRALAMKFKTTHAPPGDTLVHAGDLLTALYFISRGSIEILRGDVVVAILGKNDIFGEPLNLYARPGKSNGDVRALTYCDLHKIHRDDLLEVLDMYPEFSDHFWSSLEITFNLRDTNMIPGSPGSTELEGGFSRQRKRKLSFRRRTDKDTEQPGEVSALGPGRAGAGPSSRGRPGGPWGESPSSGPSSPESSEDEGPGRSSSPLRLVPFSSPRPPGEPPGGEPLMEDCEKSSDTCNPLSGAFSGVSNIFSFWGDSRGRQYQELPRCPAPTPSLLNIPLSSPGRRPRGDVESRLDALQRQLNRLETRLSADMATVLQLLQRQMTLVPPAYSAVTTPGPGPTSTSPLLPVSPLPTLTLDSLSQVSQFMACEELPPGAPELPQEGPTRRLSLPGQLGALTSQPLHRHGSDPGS

[18] = Clearance in mouse at 5 mg/kg, iv; details: in vivo
[19] = Half life in mouse at 5 mg/kg, iv; details: in vivo
[20] = Volume of distribution at steady state in mouse at 5 mg/kg, iv; details: in vivo, read-out: Vdss
[21] = system: Plasmodium falciparum; assay: Antimalarial activity against chloroquine-resistant Plasmodium falciparum K1 infected in human erythrocytes after 48 hrs by [3H]hypoxanthine assay; type: functional, organism-based
[22] = system: Plasmodium berghei; assay: Antimalarial activity against Plasmodium berghei ANKA infected in NMRI mice (Mus musculus) assessed as reduction in parasitaemia at 30 mg/kg, perorally administered as single dose; type: functional; set-up: scale not given: the % may be the effect or the level left; details: route oral
Summary of the method: (§2)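 P. berghei-infected mice, 5 per group, given compound orally in 10% ethanol, 30% PEG400, 6% vitamin E TPGS, as a single dose or daily for three days. Parasitemia is measured on day three and reported as percent reduction (activity).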

[23] = system: Plasmodium berghei; assay: Antimalarial activity against Plasmodium berghei ANKA infected in NMRI mice (Mus musculus) assessed as reduction in parasitaemia at 100 mg/kg, perorally administered as single dose; type: functional; set-up: scale not given: the % may be the effect or the level left; details: route oral; summary of the method: as §2
[24] = system: Plasmodium berghei; assay: Antimalarial activity against Plasmodium berghei ANKA infected in NMRI mice (Mus musculus) assessed as reduction in parasitaemia at 10 mg/kg, perorally administered once daily for 3 days; type: functional; set-up: scale not given: the % may be the effect or the level left; details: route oral; summary of the method: as §2
[25] = system: Plasmodium berghei; assay: Antimalarial activity against Plasmodium berghei ANKA infected in NMRI mice (Mus musculus) assessed as reduction in parasitaemia at 30 mg/kg, perorally administered once daily for 3 days; type: functional; set-up: scale not given: the % may be the effect or the level left; details: route oral; summary of the method: as §2

C[C@@H]1Cc2c([nH]c3cc(Cl)c(F)cc23)[C@]2(N1)C(=O)Nc1ccc(Cl)cc12
clearance [1]: 2.58 mL/min/kg
pIC50 [2]: 7.11
pIC50 [3]: < 5.00
IC50 [4]: Not Active
IC50 [5]: Not Active

C[C@H]1Cc2c([nH]c3cc(F)c(F)cc23)[C@@]2(N1)C(=O)Nc1ccc(Cl)cc12
Cmax [6]: 8.32 µM
Tmax [7]: 2 h
AUC(0-inf) [8]: 71.4 µM·h
half-life [9]: 3.18 h
F [10]: 53%
clearance [1]: 8.53 mL/min/kg
Survival [11]: 12 days
Survival [12]: 13 days
Survival [13]: 17.2 days
Survival [14]: 29.4 days
pIC50 [2]: 9.70
solubility [15]: 170 µg/mL (≈ 455 µM)
logP [16]: 4
pIC50 [17]: < 4.52
pIC50 [3]: 5.13
IC50 [4]: Not Active
IC50 [5]: Not Active
clearance [18]: 8.53 mL/min/kg
half-life [19]: 2.94 h
Vd [20]: 1.6 L/kg

C[C@@H]1Cc2c([nH]c3ccc(F)cc23)[C@]2(N1)C(=O)Nc1ccc(Cl)cc12
pIC50 [2]: 6.74
pIC50 [3]: < 5.00
IC50 [4]: Not Active
IC50 [5]: Not Active

C[C@H]1CCc2c([nH]c3ccccc23)[C@@]2(N1)C(=O)Nc1ccc(Br)cc12
solubility [15]: 79 µg/mL (≈ 199 µM)
logP [16]: 3.9

C[C@@H]1CCc2c([nH]c3ccccc23)[C@]2(N1)C(=O)Nc1ccc(Br)cc12
pIC50 [2]: < 5.30

CC1CCc2c([nH]c3ccccc23)C2(N1)C(=O)Nc1ccc(Cl)cc12 (stereo not given)
pIC50 [2]: 7.08

O=C1Nc2ccc(Cl)cc2C12NCCCCc1c2[nH]c2ccccc12 (stereo not given)
pIC50 [2]: < 5.30
pIC50 [21]: < 5.30

O=C1Nc2ccc(Cl)cc2C12NCCc1c2[nH]c2ccccc12 (stereo not given)
pIC50 [2]: 6.90
pIC50 [21]: 6.98

CC1(C)Cc2c([nH]c3ccccc23)C2(N1)C(=O)Nc1ccc(Cl)cc12 (stereo not given)
pIC50 [2]: 6.07
pIC50 [21]: 6.09

C[C@H]1Cc2c([nH]c3ccc(F)cc23)[C@@]2(N1)C(=O)Nc1ccc(Cl)cc12
clearance [1]: 24 mL/min/kg
pIC50 [2]: 8.52
solubility [15]: 140 µg/mL (≈ 393 µM)
logP [16]: 3.6
pIC50 [3]: 5.76
IC50 [4]: Not Active
IC50 [5]: Not Active

C[C@@H]1Cc2c([nH]c3cc(Cl)ccc23)[C@]2(N1)C(=O)Nc1ccc(Cl)cc12
pIC50 [2]: 6.94
pIC50 [3]: < 5.00
IC50 [4]: Not Active
IC50 [5]: Not Active

O=C1Nc2ccc(Cl)cc2C12NCCCc1c2[nH]c2ccccc12 (stereo not given)
pIC50 [2]: 7.07
pIC50 [21]: 7.08

C[C@H]1Cc2c([nH]c3cc(Cl)ccc23)[C@@]2(N1)C(=O)Nc1ccc(Cl)cc12
clearance [1]: 60.1 mL/min/kg
pIC50 [2]: 8.40
solubility [15]: 8 µg/mL (≈ 21.5 µM)
logP [16]: 4.8
pIC50 [17]: < 4.52
pIC50 [3]: 5.39
IC50 [4]: Not Active
IC50 [5]: Not Active

C[C@@H]1Cc2c([nH]c3cc(F)c(F)cc23)[C@]2(N1)C(=O)Nc1ccc(Cl)cc12
clearance [1]: 4.14 mL/min/kg
pIC50 [2]: 7.08
pIC50 [3]: < 5.00
IC50 [4]: Not Active
IC50 [5]: Not Active

C[C@H]1[C@H](OC(=O)CCC(=O)O)O[C@@H]2O[C@@]3(C)CC[C@H]4[C@H](C)CC[C@@H]1[C@@]24OO3 [ARTESUNATE]
Activity [22]: 95.6%
Survival [11]: 5.8 days
Activity [23]: 98%
Survival [12]: 7 days
Activity [24]: 96%
Survival [13]: 8.1 days
Activity [25]: 99%
Survival [14]: 12.2 days

CCN(CC)CCCC(C)Nc1ccnc2cc(Cl)ccc12 (stereo not given) [CHLOROQUINE]
Activity [22]: 99.5%
Survival [11]: 9 days
Activity [23]: 99.6%
Survival [12]: 12.5 days
Activity [24]: 99.8%
Survival [13]: 13.6 days
Activity [25]: 99.8%
Survival [14]: 14.3 days

C[C@H]1Cc2c([nH]c3cc(Cl)c(F)cc23)[C@@]2(N1)C(=O)Nc1ccc(Cl)cc12 [CIPARGAMIN]
pIC50 [3]: 5.27
IC50 [4]: Not Active
IC50 [5]: Not Active

CC1CCc2c([nH]c3ccccc23)C2(N1)C(=O)Nc1ccc(Br)cc12 (stereo not given) [SPIROAZEPINEINDOLE]
pIC50 [2]: 7.05

Source: ChEMBL document CHEMBL1155453, “Spirotetrahydro beta-carbolines (spiroindolones): a new class of potent and orally efficacious compounds for the treatment of malaria” (J Med Chem, 2010)
